Experiment [1] can be described thus: Positive allosteric modulator activity at rat alpha1beta2gamma2L GABA-A receptor expressed in Xenopus laevis oocytes in presence of EC2-5 GABA by two-electrode voltage clamp assay. Format: cell-based. The settings on record: Oocyte. In general terms: In two-electrode clamp one electrode senses voltage and the other passes current.
In experiment [2] the target is T1, GABA-A receptor; alpha-1/beta-2/gamma-2 (Homo sapiens) (UniProt P14867+P47870+P18507). The experiment can be described thus: Positive allosteric modulator activity at human alpha1beta2Sgamma2S GABA-A receptor expressed in Xenopus laevis oocytes assessed as potentiation of EC10 GABA response by two electrode voltage-clamp assay relative to control. Format: cell-based. The settings on record: Oocyte. Summed up: (§1)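 Same sequence as the EC50 potentiation protocol: baseline GABA doses, ligand alone, 30 s incubation, then coapplication, then two GABA check doses. Here 40 μM PAM is coapplied with an EC10–15 GABA dose. The EC10–15 for each mutant receptor was verified from full GABA dose–response curves.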

In experiment [3] the target is T1, GABA-A receptor; alpha-1/beta-2/gamma-2 (Homo sapiens). The experiment can be described thus: Agonist activity at human alpha1beta2Sgamma2S GABA-A receptor expressed in Xenopus laevis oocytes by two electrode voltage-clamp assay. Format: cell-based. To be noted: Oocyte, filed as agonist. Summed up:
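Test ligand applied alone at 40 μM to oocytes expressing human α1β2γ2 receptors. Current read by two-electrode voltage clamp and compared with GABA EC50 responses recorded in the same sequence.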

The target of experiment [4] is T2, GABA-A receptor; alpha-1/beta-2/gamma-2 (Homo sapiens, UniProt P14867+P18507+P47870).
T2 sequence (P14867 whole entry): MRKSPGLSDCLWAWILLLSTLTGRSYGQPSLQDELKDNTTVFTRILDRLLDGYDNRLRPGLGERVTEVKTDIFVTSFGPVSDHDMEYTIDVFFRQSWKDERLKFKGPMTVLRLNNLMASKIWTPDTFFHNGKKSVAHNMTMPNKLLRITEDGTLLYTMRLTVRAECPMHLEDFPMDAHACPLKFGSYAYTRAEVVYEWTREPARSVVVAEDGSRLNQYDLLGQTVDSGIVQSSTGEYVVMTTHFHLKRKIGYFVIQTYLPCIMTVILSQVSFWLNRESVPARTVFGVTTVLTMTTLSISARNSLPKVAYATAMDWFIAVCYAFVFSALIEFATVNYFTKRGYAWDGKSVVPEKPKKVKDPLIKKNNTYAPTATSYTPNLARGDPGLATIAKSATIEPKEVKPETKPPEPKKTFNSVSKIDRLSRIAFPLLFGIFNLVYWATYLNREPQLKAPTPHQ
T2 sequence (P47870 whole entry): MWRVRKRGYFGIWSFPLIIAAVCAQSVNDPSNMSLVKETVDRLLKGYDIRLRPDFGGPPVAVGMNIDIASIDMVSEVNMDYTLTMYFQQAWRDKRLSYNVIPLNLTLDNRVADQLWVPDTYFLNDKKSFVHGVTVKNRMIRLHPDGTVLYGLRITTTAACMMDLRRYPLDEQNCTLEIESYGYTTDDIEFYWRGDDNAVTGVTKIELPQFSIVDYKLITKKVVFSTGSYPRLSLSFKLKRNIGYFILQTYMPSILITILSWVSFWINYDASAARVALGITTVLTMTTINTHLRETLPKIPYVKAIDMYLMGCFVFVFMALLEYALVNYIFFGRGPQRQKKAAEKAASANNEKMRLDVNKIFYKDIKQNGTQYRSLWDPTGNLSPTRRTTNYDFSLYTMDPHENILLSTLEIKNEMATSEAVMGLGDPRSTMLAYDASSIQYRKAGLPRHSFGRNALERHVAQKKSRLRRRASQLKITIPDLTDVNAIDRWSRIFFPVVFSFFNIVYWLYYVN
T2 sequence (P18507 whole entry): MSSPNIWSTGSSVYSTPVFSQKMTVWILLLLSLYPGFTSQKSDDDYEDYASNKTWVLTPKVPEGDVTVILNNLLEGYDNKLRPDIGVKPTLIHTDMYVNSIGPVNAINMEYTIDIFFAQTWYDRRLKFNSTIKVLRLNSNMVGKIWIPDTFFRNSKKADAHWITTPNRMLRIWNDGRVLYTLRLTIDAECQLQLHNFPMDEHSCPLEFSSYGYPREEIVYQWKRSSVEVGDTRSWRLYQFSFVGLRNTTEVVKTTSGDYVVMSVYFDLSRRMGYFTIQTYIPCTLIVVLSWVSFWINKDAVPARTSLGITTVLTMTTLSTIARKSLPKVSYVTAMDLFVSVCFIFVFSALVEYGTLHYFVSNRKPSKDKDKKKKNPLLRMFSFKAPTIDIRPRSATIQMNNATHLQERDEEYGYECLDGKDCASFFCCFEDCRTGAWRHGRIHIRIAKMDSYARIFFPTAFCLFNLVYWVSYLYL
Kind of experiment: Positive allosteric modulator activity at human alpha1beta2Sgamma2S GABA-A receptor expressed in Xenopus laevis oocytes in presence of EC5 GABA by two electrode voltage-clamp assay. It counts as cell-based, Oocyte. Summed up:
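Modulator dose–response with each concentration coapplied with GABA EC5. The peak current at GABA EC5 alone was subtracted from all responses, and the EC50 was taken from the fitted curve.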

Experiment [5] concerns the target GABA-A receptor; GABA-A site (alpha1/beta2 interface) (Homo sapiens) (UniProt P14867+P47870). The experiment can be described thus: Positive allosteric modulator activity at human alpha1beta2S GABA-A receptor expressed in Xenopus laevis oocytes assessed as potentiation of EC50 GABA response at 40 uM by two electrode voltage-clamp assay relative to control. It counts as cell-based. To be noted: Oocyte. Summed up:
(§2)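 Two-electrode voltage clamp in oocytes. Three GABA EC50 applications set the baseline. The test ligand alone is then given at 40 μM, followed after a 30 s incubation by GABA EC50 plus 40 μM ligand. Two further GABA EC50 doses check receptor function after modulation. Result is the percent change relative to the GABA-only baseline.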

The target of experiment [6] is T1, GABA-A receptor; alpha-1/beta-2/gamma-2 (Homo sapiens). The experiment can be described thus: Positive allosteric modulator activity at human alpha1beta2Sgamma2S GABA-A receptor expressed in Xenopus laevis oocytes assessed as potentiation of EC50 GABA response at 40 uM by two electrode voltage-clamp assay relative to control. Format: cell-based. To be noted: Oocyte. Summed up: as §2

The test system of experiment [7] is Oocyte. The experiment can be described thus: Positive allosteric modulator activity at human GABA-A receptor alpha1beta2Sgamma2S S297I/N289I/S319I triple mutant expressed in Xenopus laevis oocytes assessed as potentiation of EC10 GABA response by two electrode voltage-clamp assay relative to control. It counts as cell-based. Summed up:
as §1

Experiment [8] has as its system Oocyte. Kind of experiment: Positive allosteric modulator activity at human GABA-A receptor alpha1beta2Sgamma2S H129R mutant expressed in Xenopus laevis oocytes assessed as potentiation of EC10 GABA response by two electrode voltage-clamp assay relative to control. It counts as cell-based. To be noted: filed as positive allosteric modulator. Summed up: as §1
Experiment [9] deals with Oocyte. Kind of experiment: Positive allosteric modulator activity at human GABA-A receptor alpha1beta2Sgamma2S Q88C mutant expressed in Xenopus laevis oocytes assessed as potentiation of EC10 GABA response by two electrode voltage-clamp assay relative to control. Format: cell-based. To be noted: filed as positive allosteric modulator. Summed up:
as §1

Experiment [10] deals with T1, GABA-A receptor; alpha-1/beta-2/gamma-2 (Homo sapiens). Kind of experiment: Positive allosteric modulator activity at human alpha1beta2Sgamma2S GABA-A receptor expressed in Xenopus laevis oocytes in presence of EC50 GABA by two electrode voltage-clamp assay. It counts as cell-based. The settings on record: Oocyte, filed as positive allosteric modulator.
Experiment [11] concerns Oocyte. The experiment can be described thus: Positive allosteric modulator activity at human GABA-A receptor alpha1beta2Sgamma2S Y209Q mutant expressed in Xenopus laevis oocytes assessed as potentiation of EC10 GABA response by two electrode voltage-clamp assay relative to control. Format: cell-based. The settings on record: filed as positive allosteric modulator. Summed up:
as §1

[12] abbreviates: filed as positive allosteric modulator.

The record followed here is ChEMBL document CHEMBL4725470, “Synthesis and Biological Evaluation of Pyrroloindolines as Positive Allosteric Modulators of the α1β2γ2 GABA Receptor” (ACS Med Chem Lett, 2020).

The structures appear in SMILES notation. Activity calls are given as the source filed them. The calls are words filed in the database; no cut-off is given here.

On to `Cc1ccc(-c2nc3ccc(C)cn3c2CC(=O)N(C)C)cc1` [ZOLPIDEM], for which the EC50 in experiment [1] was found to be 340 nM. With `CN1CC[C@]2(O)c3cc(Br)ccc3N(C)[C@]12c1ccccc1`, in [2] (setting [12]), the Activity stood at 213%. Further, the result in experiment [3] was Active. Turning to `COc1ccc([C@@]23N(C)CC[C@]2(O)c2ccccc2N3C)cc1` (racemic), the result in [2] was inactive.

Take `CN1c2ccccc2[C@@]2(O)CCN(C(=O)OCc3ccccc3)[C@@]12c1ccccc1`: the Activity in [2] was determined as 9.6%. Turning to `CN1CC[C@]2(O)c3cc(C(F)(F)F)ccc3N(C)[C@]12c1ccccc1`, the Activity in [2] (setting [12]) is 108%. As to `CN1CC[C@@]2(O)c3cc(N4CCOCC4)ccc3N(C)[C@@]12c1ccccc1`, in experiment [2], the Activity is -4.8%. For the compound `CN1CC[C@]2(O)c3ccccc3N(C)[C@]12c1ccc(Br)cc1`, the Activity in experiment [2] (setting [12]) was 98%. `CN1CC[C@]2(O)c3ccccc3N(C)[C@]12c1ccccc1` [listing 1 of 2 here]: the EC50 in [4] was determined as 110000 nM. As for `CN1CC[C@]2(O)c3ccccc3N(C)[C@]12c1ccccc1` [listing 2 of 2 here], the values for the Activity in experiment [2] (setting [12]), in experiment [5] and in experiment [6] were 125%, 17% and 16%, respectively. Take `CN1CC[C@@]2(O)c3ccccc3N(C)[C@@]12c1ccccc1`: in [5], the Activity was 9.2%. With `CO[C@]12CCN(C)[C@@]1(c1ccccc1)N(C)c1ccccc12`, the Activity in experiment [2] came out at 21%. As for `CN1CC[C@]2(F)c3ccccc3N(C)[C@]12c1ccccc1`, in experiment [2] (setting [12]), the Activity worked out at 100%. In the case of `CCN(CC)CCN1C(=O)CN=C(c2ccccc2F)c2cc(Cl)ccc21` [FLURAZEPAM], the EC50 in [1] came out at 270 nM. Regarding `CN1c2ccccc2[C@@]2(O)CCN[C@@]12c1ccccc1`, the Activity in experiment [2] (setting [12]) worked out at 41%. Turning to `COc1ccc2c(c1)[C@@]1(O)CCN(C)[C@@]1(c1ccccc1)N2C`, the Activity in [2] was determined as 17%. As to `CN1CC[C@]2(O)c3ccccc3N(C)[C@]12c1ccccc1` (racemic), the Activity with Oocyte [7] was 1%; in experiment [2] (setting [12]) it was 62%; in experiment [5], 28%; in [6], 17%. For the same compound, the result (in the experiment with Oocyte [8]; in the experiment on Oocyte [9]; in experiment [10]; in the experiment on Oocyte [11]) was Active. As to `CN1CC[C@]2(O)c3cc(I)ccc3N(C)[C@]12c1ccccc1`, in experiment [2] (setting [12]), the Activity stood at 231%. Moreover, the outcome in experiment [3] was Active. Turning to `CN1CC[C@@]2(O)c3ccccc3N(C)[C@@]12c1ccc(Br)cc1`, the Activity in experiment [2] (setting [12]) stood at 155%.

In general, EC50 refers to the concentration needed to bring the measured effect to its halfway point.
